From PubChem BioAssay
An excerpt weighted towards active compounds, which were near 4% of everything screened.
FGF22 binding: binders of recombinant human FGF22 by thermal shift; Q9HCT0; 340,000 tested, 1.5% active; SYPRO orange fluorescence; percent of sucrose octasulfate shift, DMSO zero; activity (Tm shift, normalised), % at 9.99 µM;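 active means mean Tm shift, scaled 0 neutral to 100 positive control, at about 1.3% or above, every replicate too, limit read from the data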
Target sequence (Q9HCT0 whole entry, looked up): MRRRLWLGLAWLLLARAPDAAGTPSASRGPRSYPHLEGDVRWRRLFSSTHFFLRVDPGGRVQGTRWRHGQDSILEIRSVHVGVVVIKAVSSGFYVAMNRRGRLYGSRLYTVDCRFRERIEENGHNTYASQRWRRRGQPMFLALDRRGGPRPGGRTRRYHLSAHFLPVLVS
FN deposit inh: fibronectin deposition inhibition; AH1F fibroblasts, Alexa488-fibronectin deposition fluorescence, overnight; inhibition, % at 12.6 µM; AID 743247; 350,000 tested, 0.086% active;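 active means mean inhibition across replicates of 30% or more, regardless of how many single replicates reach that level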;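 further: positive control wells lacked labelled fibronectin entirely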
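Assay system: AH1F fibroblast monolayer, labelled fibronectin deposition. Amount: 10000 cells per well. Also added: labelled fibronectin 24 nM. Compound: single-point pinned compound. Incubation: cell attachment 1 h, compound and FN exposure overnight. Detection: fluorescence after three HBSS washes, excitation 485 nm, emission 525 nm. Read-out: inhibition of fibronectin deposition signal.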
C2C12 statin: protects C2C12 myotubes from simvastatin toxicity; ATP luminescence, 48 h; scaled: DMSO 0, geranylgeraniol control 100; rescue of ATP level, % at 7.49 µM; 330,000 tested, 0.78% active;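 active means mean ATP rescue above about 67%, or every replicate alone reaching that limit, limit read from the data, passing the limit was not always enough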;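 further: myotubes were challenged with 10 µM simvastatin during compound exposure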
E-sel inducer: E-selectin induction on HUVECs | P16581 | HUVEC E-selectin immunofluorescence imaging; normalized: neutral wells 0, TNF-alpha wells 100 | activation, % at 7.58 µM | 260,000 tested, 0.37% active | AID 686992;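 active means mean E-selectin-positive cell signal at least 10% of the positive control, reached in at least 60% of replicates, without over 20% cell loss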
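Read-out basis: % PE-positive cells; Test system: HUVEC primary endothelial cells; Technique: immunofluorescence imaging; Dosing: single-point compound dose.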
SIRT5 inh: inhibitors of human sirtuin-5 desuccinylase. Q9NXA8. Purified SirT5, succinyl-peptide AMC, trypsin-coupled fluorescence. inhibition, % at 15 µM. 330,000 tested, 1.1% active; in the data active means inhibition above about 15%
Target sequence (Q9NXA8 whole entry, looked up): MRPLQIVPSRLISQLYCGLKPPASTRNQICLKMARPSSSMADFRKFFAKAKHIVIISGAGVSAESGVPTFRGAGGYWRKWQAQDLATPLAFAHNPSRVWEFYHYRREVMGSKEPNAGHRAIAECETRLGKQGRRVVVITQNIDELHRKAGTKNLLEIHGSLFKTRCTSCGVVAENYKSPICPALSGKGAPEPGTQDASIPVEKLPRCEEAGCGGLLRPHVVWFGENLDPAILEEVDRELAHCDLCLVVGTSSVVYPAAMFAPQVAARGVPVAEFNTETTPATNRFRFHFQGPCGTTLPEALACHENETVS
Ecoli rRNA inh: inhibitors of bacterial rRNA selective over humanized ribosomes; E. coli WT GFP vs humanized-ribosome RFP mutants, fluorescence, 24 h; stronger effect = lower value; DMSO median 0, no signal -100; GFP signal change (wild-type ribosome), % (no concentration beside the values); AID 720706; 350,000 tested, 1.6% active;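 active means significant combined selectivity score with lowered wild-type GFP, culture density cut under 30%, mutant RFP and density less affected; inactive means any of these conditions unmet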
Starred values were filed as active, the others as inactive; ? = inconclusive; / = no result given.

SMILES	FGF22 binding	FN deposit inh	C2C12 statin	E-sel inducer	SIRT5 inh	Ecoli rRNA inh
COc1ccc(C=CC(=O)c2cc(O)ccc2O)cc1	0	6	-11	0	/	-36*
COC(=O)C1CCN(C(=O)COC(=O)c2ccc(OC)c(S(=O)(=O)N3CCCc4ccccc43)c2)CC1	0	9	/	6	2	-21
C[C@@H]1CCCCO[C@@H](CN(C)C(=O)c2ccncc2)[C@H](C)CN([C@@H](C)CO)C(=O)c2cc(NC(=O)c3ccncc3)ccc2O1	0	9	/	0	-3	2
O=C(CN1CCOCC1)Nc1cc(C(F)(F)F)ccc1Cl	0	5	2	0	0	-2
O=[N+]([O-])c1c(Nc2cccc(O)c2)cc(Cl)c2nonc12	0	35*	6	0	5	-45*
COCC(=O)N1[C@@H]2c3ccc(C4=CCCC4)c(=O)n3C[C@@H]2[C@@H](CO)[C@@H]1C(=O)N1CCCCC1	0	/	0	0	-9	2
Cc1cc(C(=O)Nc2cccc3c2O[C@H](CN(C)S(=O)(=O)c2ccc(Cl)cc2)[C@H](C)CN([C@H](C)CO)C3=O)n(C)n1	0	/	12	0	-7	-22*
COc1ccc(CN2CCN(C(=O)c3cccs3)CC2)cc1Br	/	/	157*	/	/	/
CCCNC(=O)C[C@@H]1CC[C@@H]2[C@H](COc3ccc(NC(=O)c4ccccc4)cc3C(=O)N2C)O1	0	-8	-1	0	0	1
CCCCN(C)Cc1c(C)[nH]c2ccccc2c1=O	43*	1	/	5	0	20
Cc1noc(C)c1NC(=O)N(C)C[C@H]1OCCCC[C@H](C)Oc2ccc(NC(=O)NC3CCCCC3)cc2C(=O)N([C@@H](C)CO)C[C@@H]1C	1.4*	5	/	/	-5	3
COCC(=O)N1CC[C@@H]2[C@H]1c1cc(-c3ccccc3)ccc1N(C)[C@H]2CO	-1	-8	-5	0	4	0
C[C@H]1CN([C@@H](C)CO)C(=O)c2cc(-c3cccc(C(=O)N(C)C)c3)cnc2O[C@@H]1CN(C)C	-1	-8	-3	-1	1	4
C[C@@H]1CN([C@@H](C)CO)C(=O)c2cccc(NC(=O)C3CC3)c2O[C@@H]1CN(C)Cc1ccc(C(=O)Nc2ccccc2N)cc1	0	/	-42	3	17*	-2
CCOc1ccc(-c2onc(C(F)(F)F)c2-c2cscn2)c(O)c1	0	/	-7	/	0	-43*
CC(C)Oc1cccc(C(=O)NC(=S)Nc2ccc(N3CCN(C)CC3)cc2)c1	0	4	4	/	-1	-18*
CCOC(=O)N1CCN(C(=O)C(=O)NNC(=O)COc2ccc(Cl)cc2)CC1	44*	1	/	/	-2	/
COc1ccc2c3c(n(C)c2c1)[C@H](CO)N(Cc1ccccc1F)CC31CN(C(=O)C2CCOCC2)C1	0	/	/	0	-4	2
CC(C)NC(=O)N(C)C[C@@H]1OCCCC[C@@H](C)Oc2ccc(NC(=O)CCCN(C)C)cc2C(=O)N([C@@H](C)CO)C[C@H]1C	0	/	/	0	-3	4
CSc1cccc(NC(=O)c2ccc(CN3CCc4ccccc4C3)cc2)c1	0	-1	-20	/	-1	-23*
O=C(NCc1ccco1)C(c1ccc(F)cc1)N(CC1CCCO1)C(=O)Cn1nnc2ccccc21 (configuration not stated)	/	/	89*	/	/	/
CSc1ccc(S(=O)(=O)Nc2ccc(F)cc2)cc1	/	/	93*	/	/	/
O=C(CSc1nnnn1-c1ccccc1)Nc1ncc2c(n1)CC(c1ccccc1)CC2=O (configuration not stated)	/	6	/	/	/	/
O=C1/C(=C\c2cccc(O)c2O)SC(=S)N1Cc1ccccc1	0	22	?	0	2	1
CC(=O)c1ccc(NC(=S)N2CC(C)CC(C)C2)cc1 (configuration not stated)	1	4	-8	0	16*	-2
SMILES	FGF22 binding	FN deposit inh	C2C12 statin	E-sel inducer	SIRT5 inh	Ecoli rRNA inh
c1ccc(Cn2c(-c3cccs3)nc3nc4ccccc4nc32)cc1	/	-10	/	/	/	/
COc1cccc(NC(=O)N(C)C[C@H]2Oc3cc(C#Cc4ccccc4)ccc3S(=O)(=O)N([C@@H](C)CO)C[C@H]2C)c1	1.4*	-9	41	-5	/	-1
Cc1nn(C)c(Cl)c1/C=C/C(=O)O	0	-6	/	/	-5	7
Cc1c(NS(=O)(=O)c2ccc(N=NN(C)C)cc2)c(=O)n(-c2ccccc2)n1C	0	0	9	/	18*	1
COCc1cc(C)nc(OCC(=O)N/N=C/c2ccc(OC)c(O)c2)c1C#N	44*	-1	/	/	-1	12
Cc1cc(C(=O)CSc2nnnn2-c2ccc(O)cc2)c(C)n1C	1	/	11	/	3	-26*
CN1C(=O)C(c2cn(C)c3ccccc23)(c2cn(C)c3ccccc23)c2cc(Br)ccc21	0	5	/	3	0	8
CCC12CC3CC(C1)CC(C(=O)Nc1nn[nH]n1)(C3)C2	/	1	63	/	-3	-4
C=C1C[C@@]23CCC4[C@@](C)(CCC[C@@]4(C)C(=O)O)C2CC[C@]1(O)C3 (some centres not stated)	0	3	4	0	0	/
COc1ccccc1-c1nnc(NC(=O)C(C)Sc2nncn2C)s1 (configuration not stated)	0	-1	/	/	4	-10
CCN(Cc1ccccc1)c1ccc(/C=N/NS(=O)(=O)c2ccc(C)c([N+](=O)[O-])c2)cc1	0	10	/	0	1	-34*
O=C(N[C@H]1CC[C@@H](CCNC(=O)c2ccccc2F)O[C@@H]1CO)c1cnccn1	-1	-18	3	0	10	-1
COc1ccc(NC(=O)N(C)C[C@@H]2OCCCC[C@H](C)Oc3ccc(NC(=O)Cc4ccccc4)cc3C(=O)N([C@H](C)CO)C[C@@H]2C)cc1	-1	/	/	0	5	-4
